Data from ChEMBL document CHEMBL4387759, “Discovery of novel N-methyl carbazole tethered rhodanine derivatives as direct inhibitors of Mycobacterium tuberculosis InhA” (Bioorg Med Chem Lett, 2019).
In brackets after ≈: the same amount, converted by molar mass.

Legend:
[1] = system: Mycobacterium tuberculosis; experiment: Antimycobacterial activity against Mycobacterium tuberculosis H37Rv incubated for 5 days under aerobic condition by fluorescence assay; assay type: functional, organism-based; details: 120 h
Summary of the method: (§1)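 M. tuberculosis H37Rv grown aerobically; dual read-out assay (OD590 plus fluorescence); MIC and IC50 values reported; run at IDRI under NIAID screening programme.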

[2] = biological target: T1, Enoyl-[acyl-carrier-protein] reductase [NADH] (Mycobacterium tuberculosis, UniProt P9WGR1); experiment: Inhibition of Mycobacterium tuberculosis InhA using DDCoA as substrate
T1 sequence (P9WGR1 whole entry): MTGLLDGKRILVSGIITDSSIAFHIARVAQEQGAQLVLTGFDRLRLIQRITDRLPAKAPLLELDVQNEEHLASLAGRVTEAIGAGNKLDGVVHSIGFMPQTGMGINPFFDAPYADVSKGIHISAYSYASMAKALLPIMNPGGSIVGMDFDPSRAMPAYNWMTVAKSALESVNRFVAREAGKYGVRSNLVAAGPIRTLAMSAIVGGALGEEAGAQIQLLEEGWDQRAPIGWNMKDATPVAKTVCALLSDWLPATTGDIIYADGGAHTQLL
Summary of the method: (§2)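 InhA enzyme assay run in triplicate with 2-trans-dodecenoyl-CoA as substrate analogue; inhibition followed as NADH oxidation to NAD+ at 340 nm. Compounds screened at 50 μM, selected ones also at 5 μM; IC50 from 4-parameter curve fit; GEQ as reference inhibitor.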

[3] = biological target: T2, Enoyl-[acyl-carrier-protein] reductase [NADH] (Mycobacterium tuberculosis) (UniProt P9WGR1); experiment: Inhibition of Mycobacterium tuberculosis InhA at 5 uM using DDCoA as substrate relative to control; summary of the method: as §2
T2 sequence (whole entry): T1 sequence (P9WGR1 whole entry)

Vero = experiment: Cytotoxicity against African green monkey Vero cells measured after 72 hrs by MTS-PMS assay; assay type: cell-based; details: Chlorocebus sabaeus
Summary of the method: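 Cells exposed 72 h; viability read with a non-radioactive cell proliferation assay; IC50 determined.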

[4] = Selectivity index, ratio of IC50 for African green monkey Vero cells to IC50 for Mycobacterium tuberculosis H37Rv; assay type: toxicity; details: read-out: Ratio IC50
Summary of the method: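 Ratio of cytotoxicity IC50 to H37Rv IC50; not calculated where H37Rv IC50 >100.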

[5] = system: Mycobacterium tuberculosis; experiment: Antimycobacterial activity against Mycobacterium tuberculosis H37Rv; assay type: functional; summary of the method: as §1

Structure (SMILES) | MIC [1] | IC50 [2] | inhibition [3] | IC50 (Vero) | IC50 [1] | selectivity ratio [4] | MIC [5]
Cn1c2ccccc2c2cc(/C=C3\SC(=S)N(c4ccc(C(=O)O)cc4)C3=O)ccc21 | > 100 µM | 2.82 µM | 54% | 263 µM |  |  | 
Cn1c2ccccc2c2cc(/C=C3\SC(=S)N(c4nnc(-c5ccc(Br)cc5)s4)C3=O)ccc21 | > 100 µM |  |  | 165 µM |  |  | 
COc1ccc(N2C(=O)/C(=C/c3ccc4c(c3)c3ccccc3n4C)SC2=S)cc1OC | 50 µM (≈ 23 µg/mL) |  |  | 261 µM | 50 µM | 5.2 | 
O=C(c1ccc2[nH]ccc2c1)N1CCN(C2c3ccccc3-c3ccccc32)CC1 | > 50 µM |  |  |  |  |  | 
Cn1c2ccccc2c2cc(/C=C3\SC(=S)N(c4nnc(-c5cccc(Cl)c5)s4)C3=O)ccc21 | > 100 µM |  |  | 193 µM |  |  | 
Cn1c2ccccc2c2cc(/C=C3\SC(=S)N(c4cccc(C(F)(F)F)c4)C3=O)ccc21 | > 100 µM |  |  | 167 µM |  |  | 
Cn1c2ccccc2c2cc(/C=C3\SC(=S)N(c4cccc(O)c4)C3=O)ccc21 | > 100 µM |  | 10% | 289 µM | 25 µM | 11.6 | 
COc1cc(N2C(=O)/C(=C/c3ccc4c(c3)c3ccccc3n4C)SC2=S)cc(OC)c1OC | > 100 µM |  |  | 185 µM |  |  | 
Cc1cc(=O)oc2cc(N3C(=O)/C(=C/c4ccc5c(c4)c4ccccc4n5C)SC3=S)ccc12 | 20 µM (≈ 9.65 µg/mL) |  |  | 296 µM | 20 µM | 14.8 | 
Cn1c2ccccc2c2cc(/C=C3\SC(=S)N(c4nnc(-c5ccccc5F)s4)C3=O)ccc21 | > 100 µM |  |  | 208 µM |  |  | 
COc1cccc(N2C(=O)/C(=C/c3ccc4c(c3)c3ccccc3n4C)SC2=S)c1 | > 100 µM |  |  | 235 µM |  |  | 
Cn1c2ccccc2c2cc(/C=C3\SC(=S)N(c4ccccc4)C3=O)ccc21 | > 100 µM |  |  | 240 µM | 75 µM | 3.2 | 
Cn1c2ccccc2c2cc(/C=C3\SC(=S)N(c4ccc(Cl)cc4)C3=O)ccc21 | > 100 µM |  |  | 213 µM |  |  | 
COC(=O)c1ccc(N2C(=O)/C(=C/c3ccc4c(c3)c3ccccc3n4C)SC2=S)cc1 | > 100 µM |  |  | 222 µM |  |  | 
COc1ccc(-c2nnc(N3C(=O)/C(=C/c4ccc5c(c4)c4ccccc4n5C)SC3=S)s2)cc1 | > 100 µM |  |  | 258 µM |  |  | 
Cn1c2ccccc2c2cc(/C=C3\SC(=S)N(c4nnc(-c5ccc(Cl)cc5)s4)C3=O)ccc21 | > 100 µM |  |  | 245 µM |  |  | 
Cc1cc(=O)[nH]c2cc(N3C(=O)/C(=C/c4ccc5c(c4)c4ccccc4n5C)SC3=S)ccc12 | > 100 µM |  |  | 277 µM |  |  | 
Cn1c2ccccc2c2cc(/C=C3\SC(=S)N(c4cc(C(=O)O)cc(C(=O)O)c4)C3=O)ccc21 | > 100 µM |  | 12% | 210 µM |  |  | 
COc1ccc(-c2csc(N/N=C/c3ccc4c(c3)c3ccccc3n4C)n2)cc1OC |  |  |  |  |  |  | 21 µM (≈ 9.29 µg/mL)
Cn1c2ccccc2c2cc(/C=C3\SC(=S)N(c4nnc(-c5ccccc5Cl)s4)C3=O)ccc21 | > 100 µM |  |  | 239 µM |  |  | 
